# An excerpt weighted towards active compounds, which were near 3.7% of everything screened.
# Redox H2O2 prof: compounds producing H2O2 with reducing agent – biochemical, NIH compound library profiling, artefact control for MLSCN library redox annotation, primary screen | actives 0.03% (n = 200,000) | AID 878 | DTT-dependent redox cycling H2O2, phenol red/HRP absorbance; 100% = 100 µM peroxide control, 0% = buffer | activation, % at 10 µM;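 active means activation of at least 50% relative to the plate's high and low controls in the primary single-dose screen; inactive means activation below 50%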;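 further: compound incubated with DTT at 0.8 mM final as the reducing agent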
# ROMK primary: modulators of human ROMK potassium channel; P48048; Tet-inducible ROMK, thallium flux fluorescence; actives lie on both sides; B-score at 10 µM; actives 2% (n = 130,000); AID 1918;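 active means signal ratio slope over the read window, or its plate-corrected B-score, at least 3 SD from the plate mean, either direction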;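 further: B-score of the F/F0 ratio slope over 7 to 12 s after thallium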
# b-catenin transl: beta-catenin nuclear translocation modulation; HeLa beta-catenin nuclear translocation, immunofluorescence imaging; nuclear translocation activity, % at 5 µM; actives 0.3% (n = 190,000); AID 1665;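 active means nuclear translocation activity above 50% at 5 µM, with a well cell count of 50 or more; inconclusive means wells under 50 cells across six images, flagged as toxic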;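 further: per-cell ratio of nuclear to cytoplasmic median beta-catenin stain intensity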
#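 System: HeLa cells, endogenous beta-catenin; compound dosing: 5 µM primary single dose, 0.1% DMSO, 0.02–20 µM confirmation series; incubation: 24 h compound exposure at 37°C, 5% CO2; signal: beta-catenin immunofluorescence imaging with DAPI; evaluation: % activation, nuclear-to-cytoplasmic median beta-catenin signal ratio per cell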
# Cl transport mod: modulators of human KCC2 chloride dependent transport | KCC2 cells, thallium flux FluoZin-2 fluorescence | B-score of Tl+ flux slope (higher = more flux/activation; lower = inhibition) at 10 µM | actives 2.2% (n = 190,000);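 active means thallium flux slope and its plate-corrected score both differing from the plate sample mean at a set confidence after two filtering rounds, in either direction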;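 further: slope of fluorescence scaled to starting intensity during 10 to 20 s after thallium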
# Target sequence (Q9H2X9 whole entry, looked up): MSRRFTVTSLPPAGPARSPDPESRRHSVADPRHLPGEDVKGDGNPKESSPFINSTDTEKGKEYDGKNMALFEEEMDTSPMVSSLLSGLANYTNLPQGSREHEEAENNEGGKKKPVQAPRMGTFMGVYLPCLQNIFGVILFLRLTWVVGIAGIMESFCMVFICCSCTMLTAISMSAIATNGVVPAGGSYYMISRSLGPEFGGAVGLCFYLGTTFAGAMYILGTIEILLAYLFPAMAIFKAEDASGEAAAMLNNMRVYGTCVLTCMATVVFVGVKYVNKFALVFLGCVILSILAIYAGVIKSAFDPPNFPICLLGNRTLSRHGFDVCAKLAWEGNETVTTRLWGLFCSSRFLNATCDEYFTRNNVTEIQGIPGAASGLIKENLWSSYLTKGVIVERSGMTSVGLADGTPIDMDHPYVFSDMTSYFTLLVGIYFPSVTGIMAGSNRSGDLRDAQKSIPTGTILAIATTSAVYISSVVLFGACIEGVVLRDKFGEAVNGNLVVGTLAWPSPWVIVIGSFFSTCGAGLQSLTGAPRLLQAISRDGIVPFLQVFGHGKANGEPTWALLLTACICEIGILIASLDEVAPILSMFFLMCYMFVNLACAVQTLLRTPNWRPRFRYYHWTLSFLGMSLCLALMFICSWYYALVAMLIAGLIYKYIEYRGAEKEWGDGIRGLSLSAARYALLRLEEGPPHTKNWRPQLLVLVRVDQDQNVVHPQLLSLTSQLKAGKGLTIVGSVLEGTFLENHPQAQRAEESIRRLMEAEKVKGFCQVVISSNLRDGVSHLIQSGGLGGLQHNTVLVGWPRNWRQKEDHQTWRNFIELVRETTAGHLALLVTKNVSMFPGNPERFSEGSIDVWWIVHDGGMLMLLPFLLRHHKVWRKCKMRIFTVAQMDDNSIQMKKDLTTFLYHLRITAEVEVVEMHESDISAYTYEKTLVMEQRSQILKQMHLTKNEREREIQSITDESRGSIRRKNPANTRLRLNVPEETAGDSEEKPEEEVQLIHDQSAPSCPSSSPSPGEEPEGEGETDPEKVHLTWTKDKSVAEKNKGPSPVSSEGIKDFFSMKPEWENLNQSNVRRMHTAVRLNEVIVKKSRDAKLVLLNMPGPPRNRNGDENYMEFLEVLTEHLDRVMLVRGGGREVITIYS
# MT stabilize HCS: microtubule stabilizers in HeLa cells. HeLa tubulin immunostaining HCS, 24 h; share of cells brighter than vehicle mean+2SD. actives 0.83% (n = 200,000). % tubulin-high responders, % at 10 µM;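 active means plate Z-score above 3 for both tubulin-high and condensed-nucleus cell shares, with cell loss under 80%, at 10 µM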;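 further: anti alpha tubulin signal scored within the nucleus-defined area of each cell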
# KCC2 secondary: confirmation of human KCC2 transport modulators; HEK293-KCC2, thallium flux, FluoZin2 fluorescence; hits give high values; normalised thallium flux (F/F0 slope) at 10 µM; actives 15% (n = 3,700); AID 1713; shares compounds with Cl transport mod;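 active means thallium flux slope above the same plate's solvent-only control mean plus 3 SD; inconclusive means the two replicate wells disagree; inactive means no significant difference from solvent-only control wells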
# KCC2 bumet counter: thallium flux persisting under bumetanide in KCC2 cells, counter-screen secondary assay. normalized thallium flux at 10 µM. shares compounds with Cl transport mod. HEK293-KCC2 + bumetanide/ouabain, thallium flux FluoZin2; hits give high values. actives 49% (n = 3,700). AID 1714;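 active means thallium entry rate above the same plate's blocked-transporter control wells by more than 3 SD; inconclusive means the two repeat wells disagree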;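 further: raw slope of fluorescence over initial fluorescence between 10 and 20 s after thallium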
# KCC2 secondary2: KCC2 (human) modulation, second secondary assay; shares compounds with Cl transport mod; HEK293-KCC2, thallium flux FluoZin2 fluorescence; actives lie on both sides; F/F0 rise rate, 10–20 s post-thallium; normalized thallium flux at 10 µM; actives 23% (n = 3,700);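 active means thallium flux slope more than 3 SD above or below the plate's solvent-only control mean, mostly below; inconclusive means the two repeat wells disagreed; inactive means no significant shift from solvent-only controls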
# HEK counter1: counter-screen for KCC2 modulators: effect in parental HEK293 cells; shares compounds with Cl transport mod; thallium flux FluoZin2, ouabain; baseline-ratio fluorescence slope, 10–20 s after thallium; thallium flux rate (normalised fluorescence) at 10 µM; actives 46% (n = 3,700); AID 1716;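 active means thallium flux rate significantly above the same plate's solvent-only control wells, beyond their mean plus 3 SD; inconclusive means the two replicate wells gave conflicting results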
# KCC2 ouabain: modulates human KCC2 on retest with ouabain. HEK293-KCC2, thallium flux FluoZin2 fluorescence; bidirectional: low = inhibitor, high = activator. raw Tl+ flux slope (below DMSO = inhibition, above = activation) at 10 µM. shares compounds with Cl transport mod. AID 1717. actives 48% (n = 3,700);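 active means thallium flux slope beyond 3 SD from same-plate DMSO control mean in most replicates, usually higher, sometimes lower; inconclusive means repeat tests gave conflicting results; inactive means no significant difference from controls in most replicates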;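 further: slope of initial-normalized fluorescence between seconds 10 and 20 after thallium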
# HEK293 Tl flux2: acts in parental HEK cells, second KCC2 counter-screen. shares compounds with Cl transport mod. HEK293 parental, thallium flux FluoZin-2 fluorescence slope. thallium flux slope at 10 µM. actives 33% (n = 3,700). AID 1718;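 active means thallium flux slope above the same plate's solvent-control mean plus 3 SD in both duplicate wells; inconclusive means duplicate wells that disagreed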;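 further: run without ouabain in cells lacking the KCC2 cotransporter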
# A number is an active result; – = inactive; ? = inconclusive; · = no result given.
SMILES,Redox H2O2 prof,ROMK primary,b-catenin transl,Cl transport mod,MT stabilize HCS,KCC2 secondary,KCC2 bumet counter,KCC2 secondary2,HEK counter1,KCC2 ouabain,HEK293 Tl flux2
COc1cccc(/C=N/n2c(-c3cc(C)[nH]n3)n[nH]c2=S)c1O,·,·,–,–,·,·,·,·,·,·,·
N#CC(c1ccc(Cl)cc1)c1ccc2c(C(F)(F)F)cc(C(F)(F)F)nc2n1 (configuration not stated),–,–,·,22,–,0.024,0.14,–,0.054,0.067,0.015
Fc1ccc(Nc2nc(Oc3ccccc3F)nc(N3CCCC3)n2)cc1,–,–,–,·,–,–,–,–,–,–,–
COC(=O)c1ccccc1NC(=S)NC(=O)COc1ccc(C(C)C)cc1,–,–,–,9.7,–,–,0.017,–,0.019,0.036,–
Cc1ccc2c(C)c(C(=O)N(Cc3cccs3)C3CCS(=O)(=O)C3)oc2c1 (configuration not stated),–,–,–,–,–,·,·,·,·,·,·
O=C(Nc1ncc2c(n1)-c1ccccc1CC2)c1ccc(Cl)cc1,–,·,·,–,–,·,·,·,·,·,·
CC(=O)Oc1cc2c3c(c1)/C(=C1/SC(=S)NC1=O)C(=O)N3C(C)(C)C=C2C,·,·,–,12,·,–,0.062,–,0.017,–,–
CCOC(=O)N1CCN(C(=S)Nc2ccc3nc(N4CCN(CC)CC4)cc(C)c3c2)CC1,–,–,–,–,–,·,·,·,·,·,·
CCOC(=O)C(CC)(CCC(=O)O)c1csc(Nc2ccc(C)cc2)n1 (configuration not stated),–,–,–,-2.9,–,–,–,–,0.006,–,–
O=C(NC(=S)Nc1ccc(CN2CCOCC2)cc1)c1ccc([N+](=O)[O-])cc1,–,·,–,4.6,–,–,0.0097,–,0.012,–,0.013
Cc1[nH]n(C(N)=S)c(=O)c1N=Nc1ccc2ccccc2c1,–,–,–,32,–,–,0.088,?,0.027,0.036,0.019
Cc1cccc2cc(-c3ccccc3)c(-c3ccccc3)c[n+]12,–,·,–,–,–,·,·,·,·,·,·
Cc1cc2c(c(N)n1)c(=O)oc1ccccc12,–,–,–,–,–,·,·,·,·,·,·
O=C(NCCN=C1NS(=O)(=O)c2ccccc21)c1ccc2nccnc2c1,–,·,–,–,–,·,·,·,·,·,·
Cc1ccccc1-n1nnnc1SC(C)C(=O)NC1CCCc2ccccc21 (configuration not stated),–,·,–,-3.49,–,–,–,–,–,0.0166,–
CCOC(=O)N/N=C(\CCC(=O)O)c1cccs1,·,·,–,7.2,·,–,–,–,–,–,–
COC(=O)c1sc(NC(=S)NC(=O)c2ccc(F)cc2)nc1C,–,–,–,–,–,·,·,·,·,·,·
CCOC(=O)Cc1csc(NC(=S)NC(=O)c2ccc([N+](=O)[O-])cc2)n1,–,–,–,9.84,–,0.0162,0.0357,–,0.0253,0.0414,–
Cn1c(=O)n(Cc2ccco2)c(=N)c2c3c(sc21)CCC3,–,–,–,–,–,·,·,·,·,·,·
CCCCn1c(N2CCC(Cc3ccccc3)CC2)nc2c1c(=O)[nH]c(=O)n2C,–,·,–,-4.85,–,–,–,–,?,?,–
Cc1nc2c(-c3ccccc3)c[nH]n2c(=O)c1Cc1ccccc1,–,–,–,16.3,–,–,0.025,–,0.02,0.0296,0.0194
O=C(Nc1ncc2c(n1)-c1ccccc1CC2)c1cccc(Cl)c1,–,·,·,-4.4,44,–,–,0.022,–,0.013,–
CCOC(=O)c1cc2c(nc1NC(=S)NCc1ccccc1)CCCC2,–,·,–,5.2,–,–,0.03,0.039,0.038,0.063,0.018
C#CCOCCOCCOCCNc1nc(N2CCN(C(=O)[C@H](Cc3ccc(O)cc3)n3cc(CCO)nn3)CC2)nc(N2CCN(C(=O)[C@H](Cc3ccc(O)cc3)n3cc(CCO)nn3)CC2)n1,–,–,·,–,–,·,·,·,·,·,·
CCC1CCCCN1S(=O)(=O)c1ccc(C(=O)Nc2nnc(-c3ccccc3Cl)o2)cc1 (configuration not stated),–,·,–,18.6,–,0.0148,0.0708,–,0.0344,0.0417,?
SMILES,Redox H2O2 prof,ROMK primary,b-catenin transl,Cl transport mod,MT stabilize HCS,KCC2 secondary,KCC2 bumet counter,KCC2 secondary2,HEK counter1,KCC2 ouabain,HEK293 Tl flux2
CCOc1ccc(NC(=S)Nc2ccccc2C2(C)CC2)cc1,–,–,–,–,–,·,·,·,·,·,·
O=C(Nc1ccccc1N1CCOCC1)c1cc2c(s1)CCCCC2,–,·,–,–,–,·,·,·,·,·,·
CCSc1ncc(CO)c(N)n1,·,·,–,–,·,·,·,·,·,·,·
c1ccc(-c2noc(-c3ccccc3-c3ccccc3)n2)cc1,–,–,–,5.6,–,–,–,–,–,–,–
CCCCCCCCC(=O)N/N=C/c1cccc(Br)c1,–,–,–,5.5,–,–,?,–,–,–,–
CC1(C)Cc2c(sc3c2c(=N)n(Cc2ccco2)c(=O)n3Cc2ccccc2)CO1,–,·,–,–,–,·,·,·,·,·,·
CCOC(=O)c1c(-c2ccccc2)csc1NC(=O)CSc1nnnn1C,–,·,–,-4.71,–,–,–,–,–,?,?
Cc1c2c(nc3ccccc13)OCC2,–,–,–,–,–,·,·,·,·,·,·
Cc1ccc(C(=O)Nc2nnc(-c3ccncc3)o2)cc1,–,–,–,–,–,·,·,·,·,·,·
O=C(CCc1ccc(O)cc1)N/N=C/c1coc2ccccc2c1=O,·,·,–,–,·,·,·,·,·,·,·
CCOc1cc(-c2noc(CCCC(N)=O)n2)cc(Br)c1OC,–,–,–,4.5,–,–,?,–,–,–,–
O=C(O)C1CCCN1S(=O)(=O)c1cccc2nsnc12 (configuration not stated),–,–,–,–,–,·,·,·,·,·,·
CC1CCCCN1S(=O)(=O)c1ccc(C(=O)Nc2nnc(-c3ccncc3)o2)cc1 (configuration not stated),–,–,–,–,–,·,·,·,·,·,·
O=[N+]([O-])c1ccccc1Sc1nccn1Cc1ccccc1,–,·,–,-4.2,–,–,–,–,?,0.013,–

# Screening results as filed in PubChem.
